# Measured values of several laboratories.
# Protocols differ between the studies behind these lines.
# LRRK2: Leucine-rich repeat serine/threonine-protein kinase 2 (LRRK2, Homo sapiens, UniProt Q5S007)
# LRRK2 G2019S: Leucine-rich repeat serine/threonine-protein kinase 2 (LRRK2, Homo sapiens, UniProt Q5S007, G2019S)
SMILES,target,observed,technique,tested at,remaining binding
c1cnn2ncc(-c3ccnc(N4CCC45COC5)n3)c2c1,LRRK2,binding,,1 µM,35%
Cc1nc(C2CCN(C(=O)c3ccc(OC(F)(F)F)cc3N)CC2)c2ncc(N3CCN(C)CC3)cc2n1,LRRK2 G2019S,cell-free assay,competition with immobilised ligand,1 µM,100%
CN(C)c1nccc(-c2cnn3ncccc23)n1,LRRK2,binding,,1 µM,90%
COc1ncc2cc3ccccc3nc2c1C#N,LRRK2,cell-free assay,competition with immobilised ligand,5 µM,100%
O=C(NCC1CCOCC1)c1n[nH]cc1NC(=O)c1c(F)cccc1F,LRRK2 G2019S,binding,competition with immobilised ligand,1 µM,89%
CN(c1nccc(-c2cnn3ncccc23)n1)C1CC1,LRRK2,binding,,1 µM,100%
Cn1cc(Cl)c2c(Oc3c(F)cc(Nc4cc(Cl)nc(N)n4)cc3F)ccnc21,LRRK2,cell-free assay,competition with immobilised ligand,0.1 µM,75%
O=C(c1ccc(Nc2nccc(-c3cc4ccccc4s3)n2)cc1)N1CCC(N2CCCC2)CC1,LRRK2,binding,competition with immobilised ligand,1 µM,40%
CN(C)c1nccc(-c2cnc3ncccn23)n1,LRRK2,binding,,1 µM,61%
CC(=O)N1CCC(c2ccc(C(=O)NC(=N)N)cc2C(F)(F)F)CC1,LRRK2 G2019S,cell-free assay,competition with immobilised ligand,1 µM,100%
CN1CCN(c2ccc(Nc3nccc(-c4ccccc4)n3)cc2C(F)(F)F)CC1,LRRK2 G2019S,binding,,10 µM,100%
C[C@@H](c1ccc(-n2cnc3c(N)ncnc32)cc1)N1CCc2nn(C)c(Cc3ccccc3)c2C1=O,LRRK2,binding,competition with immobilised ligand,0.1 µM,93%
C=CC(=O)N1CCC(C(=O)NCC(=O)N2CCN(c3nc(-c4cnc(N)nc4C(F)F)nc(N4CCOCC4)n3)CC2)CC1,LRRK2,binding,competition with immobilised ligand,1 µM,63%
COc1cnc(Nc2cccc(S(N)(=O)=O)c2)nc1N1CCN(c2ccccc2)CC1,LRRK2,binding,competition with immobilised ligand,1 µM,80%
C[C@@H]1CCN(c2nccc(-c3cnn4ncccc34)n2)C1,LRRK2 G2019S,binding,,1 µM,63%
CCN1CCN(Cc2ccc(C(=O)Nc3ccc(C)c(Oc4ccc5c(c4)CC(=O)N5)c3)cc2C(F)(F)F)CC1,LRRK2 G2019S,binding,competition with immobilised ligand,1 µM,100%
CN(C)c1ncc(F)c(-c2cnn3ncccc23)n1,LRRK2 G2019S,binding,,1 µM,100%
CC(=O)c1c(NS(C)(=O)=O)c2cc(-c3ccc(Cl)cc3)c(-c3ccc(Cl)cc3Cl)nc2n(C)c1=O,LRRK2,cell-free assay,competition with immobilised ligand,1 µM,65%
Nc1ncc2c(n1)-c1c([nH]c3ccc(C#CC4CC4)cc13)CCCC2,LRRK2 G2019S,binding,competition with immobilised ligand,1 µM,83%
Cc1cnc(Nc2ccc(C(=O)N3CCC(N4CCCC4)CC3)cc2)nc1-c1cc2ccccc2s1,LRRK2,binding,competition with immobilised ligand,1 µM,8.3%
CS(=O)(=O)NCC[C@H](NC(=O)c1cncc2c1cnn2-c1ccc(F)cc1)c1ccnc(S(C)(=O)=O)c1,LRRK2,cell-free assay,competition with immobilised ligand,1 µM,86%
CN(CCCC(F)(F)F)c1nccc(-c2cnn3ncccc23)n1,LRRK2,binding,,1 µM,100%
c1cncc(-c2cccc(Nc3nccc(NC4CCCCC4)n3)c2)c1,LRRK2,binding,competition with immobilised ligand,10 µM,49%
CCS(=O)(=O)c1cc2cc(C[C@](O)(CC(C)(C)c3ccc(F)cc3C(N)=O)C(F)(F)F)[nH]c2cn1,LRRK2,cell-free assay,competition with immobilised ligand,1 µM,100%
O=C(Nc1c[nH]nc1C(=O)NC1CCNCC1)c1cc(F)cc(F)c1,LRRK2,binding,competition with immobilised ligand,1 µM,92%
CNC(=O)[C@@H]1CC[C@@H](n2c(-c3ccc4cnccc4c3)nc3ccc(C(=O)NCc4cccc(C(N)=O)c4)cc32)C1,LRRK2 G2019S,binding,competition with immobilised ligand,1 µM,100%
O=C(NCCCN1CCOCC1)c1ccc(Nc2nccc(-c3cc4ccccc4s3)n2)cc1,LRRK2 G2019S,binding,competition with immobilised ligand,1 µM,69%
F[C@@H]1CCN(c2nccc(-c3cnn4ncccc34)n2)C1,LRRK2 G2019S,binding,,1 µM,100%
O=C(NCCCN1CCOCC1)c1ccc(Nc2ncc(Cl)c(-c3ccc(Cl)s3)n2)cc1,LRRK2,binding,competition with immobilised ligand,1 µM,24%
O=C(N[C@H]1CCCCC/C=C\C2C[C@@]2(C(=O)O)NC(=O)[C@@H]2C[C@@H](Oc3ccncc3)CN2C1=O)OC1CCCC1 (stereo partly shown),LRRK2 G2019S,binding,competition with immobilised ligand,1 µM,86%
O=C(c1ccc(Nc2ncc(Cl)c(-c3cc4ccccc4s3)n2)cc1)N1CCC(N2CCCC2)CC1,LRRK2,binding,competition with immobilised ligand,1 µM,12%
C[C@@H]1CN(c2cc(-c3nn(C)c4ccc(OC5(C)CC5)cc34)ncn2)C[C@H](C)O1,LRRK2,binding,competition with immobilised ligand,1 µM,22%
O=C(c1ccc(Nc2ncc(Cl)c(-c3ccc(Cl)s3)n2)cc1)N1CCC(N2CCCC2)CC1,LRRK2,binding,competition with immobilised ligand,1 µM,3.3%
COc1cnc(Nc2cccc(S(N)(=O)=O)c2)nc1N1CCN(c2ccccc2)C(=O)C1,LRRK2,binding,competition with immobilised ligand,1 µM,95%
